HKDC1 activator – increases human hexokinase HKDC1 activity | Q2TB90 | activity change, negative = activation, % at 20 µM | actives 0.056% (n = 340,000) | recombinant HKDC1, G6PDH/diaphorase resazurin fluorescence; active compounds read low;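 active = activation of 40% or more at 20 µM, a change of -40% or lower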
Target sequence (Q2TB90 whole entry, looked up): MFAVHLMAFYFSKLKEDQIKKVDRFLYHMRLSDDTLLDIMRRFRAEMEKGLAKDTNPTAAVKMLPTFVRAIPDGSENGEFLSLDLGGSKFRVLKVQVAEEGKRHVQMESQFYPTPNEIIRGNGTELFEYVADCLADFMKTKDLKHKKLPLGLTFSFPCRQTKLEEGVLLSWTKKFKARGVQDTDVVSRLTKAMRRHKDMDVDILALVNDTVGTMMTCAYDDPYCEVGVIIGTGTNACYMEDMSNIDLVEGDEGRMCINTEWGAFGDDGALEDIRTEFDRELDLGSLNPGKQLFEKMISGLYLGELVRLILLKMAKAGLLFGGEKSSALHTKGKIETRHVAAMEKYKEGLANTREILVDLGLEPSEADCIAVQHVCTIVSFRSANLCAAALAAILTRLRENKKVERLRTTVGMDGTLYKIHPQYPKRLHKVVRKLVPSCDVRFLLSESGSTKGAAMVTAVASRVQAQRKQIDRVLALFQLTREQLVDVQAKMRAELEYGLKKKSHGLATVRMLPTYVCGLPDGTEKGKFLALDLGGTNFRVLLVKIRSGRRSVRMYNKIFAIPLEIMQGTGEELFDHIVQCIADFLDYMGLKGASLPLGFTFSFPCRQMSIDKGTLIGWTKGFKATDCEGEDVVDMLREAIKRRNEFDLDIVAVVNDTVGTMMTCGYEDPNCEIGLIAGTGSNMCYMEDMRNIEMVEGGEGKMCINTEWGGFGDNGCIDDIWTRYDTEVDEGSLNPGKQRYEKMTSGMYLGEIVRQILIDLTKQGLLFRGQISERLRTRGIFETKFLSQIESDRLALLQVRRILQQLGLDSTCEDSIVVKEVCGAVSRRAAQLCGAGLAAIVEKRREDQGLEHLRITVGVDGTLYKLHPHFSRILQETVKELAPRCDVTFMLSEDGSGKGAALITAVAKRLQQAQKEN
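Dosing: single compound dose of 20 µM, 1% DMSO final / Test system: in-house human HKDC1 enzyme, G6PDH and diaphorase coupling enzymes / Quantity: 5 µg/mL HKDC1 final / Incubation: enzyme reaction 90 min, room temperature, in dark / Buffer or medium: pH 8.0 Tris with MgCl2 / Detection: coupled resazurin-to-resorufin fluorescence, Ex 525/Em 613 nm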
Active calls of the source: *. These entries were drawn from the full list.

SMILES | HKDC1 activator
CCOc1ccc2c(ccc(/C=C/c3cc(C)c4cccnc4c3O)[n+]2C)c1 | 46
COc1cccc2cc(C(=O)Nc3ccc(F)cc3)c(=Nc3ccc(C(=O)O)cc3)oc12 | 77
O=C(O)c1cccc(-n2cccc2/C=C2/NC(=O)N(c3ccc(Cl)cc3)C2=O)c1 | 61
CC1COCC(C)N1C1=C(Cl)C(=O)c2ccccc2C1=O (centres undefined) | 38
Cc1cc(C)n2nc(SCc3nnc(SCc4ccccc4C)s3)nc2n1 | 53
O=C(Nc1ccc2nc(-c3ccco3)c(-c3ccco3)nc2c1)N1CCN(c2ccccn2)CC1 | 57
O=S(=O)(c1cccc(COc2ccc(Cl)cc2Cl)c1)N1CCOCC1 | 39
O=C(CSc1nc(-c2ccc(F)cc2)nc2c1Cc1ccccc1O2)Nc1cccc(C(=O)O)c1 | 57
O=C1C=C(NCc2ccccc2)c2ccccc2C1=O | 80
COc1ccc(-c2oc(NC(=O)CCl)c(C#N)c2-c2ccc(OC)cc2)cc1 | 46
COc1cc2c(cc1OC)C(c1cc(Br)ccc1F)N(C(=O)CCl)CC2 (centres undefined) | 38
COc1ccc(S(=O)(=O)/N=C2\C=C(Nc3ccc(O)cc3)C(=O)c3ccccc32)cc1 | 42
CC(=O)Nc1ccc(NC2=C/C(=N/S(=O)(=O)c3cccs3)c3ccccc3C2=O)cc1 | 44
O=C(O)CSc1cc(NS(=O)(=O)c2ccc(Br)cc2)c2ccccc2c1O | 59
COc1ccc(C(=O)c2coc3c2C(=O)C(=O)c2ccccc2-3)cc1 | 61
COC1=C(Br)C(=O)c2ncccc2C1=O | 56
Cn1c2ccccc2c(=O)c2c(=O)n(-c3ccc(F)cc3)c(-c3cccs3)nc21 | 68
Cc1cc2cc(CCNC(=O)c3cccc([N+](=O)[O-])c3)c(=O)[nH]c2cc1C | 40
O=C(CCl)N(c1ccc(Cl)cc1)c1c[nH]c2ccccc12 | 41
Cc1cc([N+](=O)[O-])nn1CC(=O)N/N=C/c1ccc(O)cc1O | -49*
C/C(=N\NC(=O)c1cc(C2CC2)nc2ccccc12)c1ccc(O)cc1O | -44*
CN(C)S(=O)(=O)c1cccc(N=C2NN=C(c3ccccc3)CS2)c1 | -281*
Cc1cc(C)cc(-n2c(N)c(C(=O)Nc3c(C)n(C)n(-c4ccccc4)c3=O)c3nc4ccccc4nc32)c1 | 38
COc1ccc(N2CCN(C(=O)CSc3nnc4c(C)cc5c(C)cc(C)cc5n34)CC2)cc1 | 43
CCCCC(=O)NC(c1ccc(N(CC)CC)cc1)c1ccc2cccnc2c1O (centres undefined) | -46*
SMILES | HKDC1 activator
CC[n+]1c(/C=C2\Sc3ccccc3N2C)ccc2cccc(C)c21 | -40*
O=C1C=C(N2CCOCC2)c2ccccc2C1=O | 77
O=C1C=CC2(C=C1)O[C@H](Cc1ccccc1)[C@@H](Cc1ccccc1)O2 | 38
CC(=O)n1cc(N(C(=O)CCl)c2ccc([N+](=O)[O-])cc2)c2ccccc21 | 48
CC(C)(C)c1ccc(-c2csc(NNC3=NCCCCC3)n2)cc1 | -61*
O=C(Nc1ccc(Nc2ccncc2)cc1)c1ccc(Nc2ccnc3ccc([N+](=O)[O-])cc23)cc1 | 44
O=S(=O)(CCSc1nc2ccccc2s1)c1nc2ccccc2s1 | 39
O=C(CSc1n[nH]c(=O)[nH]c1=O)Nc1ccc2c(c1)C(=O)c1ccccc1C2=O | 52
Cn1c(-c2ccccc2)c(C(=O)CC#N)c2ccccc21 | -45*
Cc1ccc(S(=O)(=O)Nc2ccc(O)c3ccccc23)c(C)c1 | 52
COc1ccc(C(=O)/C=C/Sc2nc3ccccc3o2)cc1 | 38
CCCCCCCCCC(=O)NNC(=O)c1c(O)c2ccccc2n(CC)c1=O | -41*
COC(=O)c1c(NC(C)=O)sc(Cc2ccccc2)c1C | -77*
O=C(Nc1ccc(F)cc1)C(=O)c1c(O)[nH]c2ccc([N+](=O)[O-])cc12 | 42
COC(=O)Cn1c2ccc(F)cc2c2nc(C)sc21 | -92*
Cc1cc(C(=O)CCl)c(C)n1CCc1ccc(Cl)cc1 | 39
O=C(OCC(=O)N1CCN(C(=O)c2ccco2)CC1)c1cc(-c2ccco2)nc2ccccc12 | 37
O=[N+]([O-])c1ccc(NN=Cc2ccc(O)cc2O)nc1 | 37
CCCCN(CCCC)C(=S)N/N=C/c1c(C)[nH]n(-c2ccccc2)c1=O | -41*
Cc1nc2c(c(=O)c3ccccc3n2C)c(=O)n1-c1ccc(F)cc1 | 51
COc1cc(C2c3c([nH]c(=O)[nH]c3=O)Nc3ccc4ccccc4c32)cc(OC)c1OC (centres undefined) | 37
Cc1cc(C)n2nc(SCc3nnc(SCc4ccccc4Cl)s3)nc2n1 | 41
O=C(O)COc1ccc(/C=N/NC(=O)c2ccc(-c3csc(Nc4ccc(Cl)cc4)n3)cc2)cc1 | 76
O=C1C(Nc2ccccc2)=C/C(=N/S(=O)(=O)c2cccs2)c2ccccc21 | 68
O=C(/C=C/c1ccc(Br)o1)OCc1nc2ccsc2c(=O)[nH]1 | 58
SMILES | HKDC1 activator
O=S(=O)(c1ccc(N=C2NN=C(c3cc(F)ccc3F)CS2)cc1)N1CCOCC1 | -308*
Cc1ccc2c(c1C)NC(C(=O)O)C1CC=CC21 (centres undefined) | 38
COCc1cc(SC2CCCCC2)nc(C)n1 | 46
CCOC(=O)C1CCN(C(=O)Nc2ccc3nc(-c4ccco4)c(-c4ccco4)nc3c2)CC1 | 43
O=C1/C(=C\c2ccc(-c3ccccc3[N+](=O)[O-])o2)C(c2ccccc2)=NN1c1ccccc1 | 42
Cc1ccccc1OCCCN1C(=O)C(=O)c2cccc(C)c21 | 37
Oc1ccc2ccccc2c1C=Nc1ccccc1Br | 38
O=C1C(Cl)=C(NCCc2ccccc2)C(=O)c2ccccc21 | 53
Cc1oc2c(c1C(=O)c1ccc(Cl)cc1)C(=O)C(=O)c1ccccc1-2 | 55
O=C(NC(=S)NNC(=O)c1cnccn1)c1ccc(F)cc1 | -48*
Cc1ccc(-n2c3nc(=O)[nH]c(=O)c-3cc3cc([N+](=O)[O-])ccc32)cc1C | 61
NC(=S)N/N=C/c1ccc(Br)o1 | -55*
Cc1cc(/C=C\c2ccc3cc(N(C)C)ccc3[n+]2C)c(C)n1-c1ccccc1 | 37
O=C1C(SCCO)=C(SCCO)C(=O)c2ccccc21 | 72
CC1(C)Cc2c(c(N3CCOCC3)nc3sc4c(NCC5CCCO5)nnnc4c23)CS1 (centres undefined) | 45
CCOC(=O)C1=C(Cc2ccc(Cl)cc2)C(=O)c2ccccc2C1=O | 60
COc1cc(/C=C2/C(=O)NN(c3ccc(Cl)c(Cl)c3)C2=O)cc([N+](=O)[O-])c1O | 50
Cc1ccc(NC(=O)CN2C(=O)S/C(=C/c3ccc(-c4cc(C(=O)O)ccc4C)o3)C2=O)cc1C | 43
O=C(/C=C/c1ccc(Cl)cc1)c1ccc([N+](=O)[O-])o1 | 54
Cc1ccccc1/C=C/C(=O)c1ccc([N+](=O)[O-])o1 | 46
Cc1c(Cc2ccccc2)sc(NC(=O)Cc2ccccc2)c1C(N)=O | -52*
O=C1C=CC(=O)c2c(O)c(N3CCN(CCOCCO)CC3)c(Br)c(O)c21 | 46
COC1=CC(=O)C(OC)=C(OC)C1=O | 76
